Assay results gathered from unrelated publications.
Compare with care: the assays were run in different laboratories.

| Structure (SMILES) | cell line | test | setting | quantity | value |
| --- | --- | --- | --- | --- | --- |
| C=CC(=O)Nc1cc(Nc2nccc(-c3cn(C)c4ccccc34)n2)c(OC)cc1N(C)CCN(C)C | Calu-3 | cell growth or viability | 72 h | IC50 | 0.65 µM |
| c1ccc([C@@H]2C[C@H]2NC2CCNCC2)cc1 | TF-1a | cell growth or viability, resazurin | 96 h | EC50 | 0.00155 µM |
| Cc1c2ccncc2c(C)c2c1[nH]c1ccccc12 | THP-1 | TNF-α release, inhibitor | 17 h, LPS-stimulated | IC50 | 1.57 µM |
| CCCCCCCC(=O)SCC/C=C/[C@@H]1CC(=O)NCc2nc(cs2)C2=N[C@@](C)(CS2)C(=O)N[C@@H](C(C)C)C(=O)O1 | SW-620 | cell growth or viability, resazurin | 48 h | IC50 | 0.0265 µM |
| O=c1ccc2cc3ccoc3cc2o1 | HEp-2 | cell growth or viability, WST-1 | 48 h | IC50 | 20.5 µM |
| Cn1cncc1[C@@](N)(c1ccc(Cl)cc1)c1ccc2c(c1)c(-c1cccc(Cl)c1)cc(=O)n2C | FaDu | cell growth or viability | 72 h | IC50 | 2.73 µM |
| C[C@@H](O)[C@H](NC(=O)[C@H](CCCNC(=N)N)NC(=O)[C@H](CC(N)=O)NC(=O)[C@H](CC(N)=O)NC(=O)[C@@H](N)CCCNC(=N)N)C(=O)N[C@@H](CO)C(=O)NCC(=O)N[C@@H](Cc1ccccc1)C(=O)N[C@@H](CCCCN)C(=O)N[C@@H](Cc1c[nH]c2ccccc12)C(=O)O | THP-1 | cell growth or viability, ATP luminescence | 48 h | IC50 | 1.8 µM |
| N.N.[Cl][Pt][Cl] | MCF7 | cell growth or viability, SRB | – | EC50 | 3.6 µM |
| CC(C)[C@@H]1NC(=O)[C@H](CO)NC(=O)[C@H](CO)NC(=O)[C@H](CO)N(C)C(=O)[C@H](CC(=O)O)NC(=O)[C@H](CO)NC(=O)[C@H](Cc2ccccc2)NC(=O)CSC[C@@H](C(=O)NCC(N)=O)NC(=O)[C@H](CC(N)=O)NC(=O)[C@H](CCCNC(=N)N)NC(=O)[C@H](C)NC(=O)[C@H](Cc2ccc(-c3ccccc3)cc2)NC(=O)[C@H](CC(N)=O)NC(=O)[C@@H]2CCCN2C1=O | SJSA-1 | cell growth or viability | – | EC50 | > 30 µM |
| C/C1=C/C(=O)O[C@@H]2C[C@@H](CC[C@H](C)/C=C\C=C\CC1)O[C@@](O)([C@@H]1CSC(=O)N1)C2 | MCF7 | cell growth or viability, MTT | 72 h | IC50 | 0.48 µM |
| O=c1ccc2ccc3occc3c2o1 | HEp-2 | cell growth or viability, WST-1 | 48 h | IC50 | 11.5 µM |
| COc1cc2c3c(n(CCCN4CCOCC4)c(=O)c2cc1OC)-c1cc2c(cc1C3=O)OCO2 | P388 | cell growth or viability | 72 h | IC50 | 0.154 µg/mL |
| COc1c2c(cc3c1OCO3)[C@]13C=C[C@H](OC)C[C@@H]1[N@](C2)C[C@H]3OC(=O)c1ccoc1 | SAOS-2 | cell growth or viability, WST-1 | – | IC50 | > 10 µM |
| COc1cc2c3c(n(CCCNCCO)c(=O)c2cc1OC)-c1cc2c(cc1C3=O)OCO2 | MCF7 | cell growth or viability, SRB | – | GI50 | < 0.01 µM |
| C1COCCN1.COc1ccc(/C=C\c2cc(I)c(OC)c(I)c2)cc1OP(=O)(O)O | MCF7 | cell growth or viability, SRB | 48 h | GI50 | 0.066 µg/mL |
| COc1c2c(cc3c1OCO3)[C@]13C=C[C@H](OC)C[C@@H]1[N@](C2)C[C@H]3OC(=O)c1ccco1 | SAOS-2 | cell growth or viability, WST-1 | – | IC50 | > 10 µM |
| CCN1C(=O)SCC1C1(OC)CC2CC(CCC(C)C=CC=CCCC(C)=CC(=O)O2)O1 (stereo not drawn) | MCF7 | cell growth or viability, MTT | 72 h | IC50 | 20.6 µM |
| CC(C)[C@H](N)C(=O)N1CCC[C@H]1B(O)O | THP-1 | cell growth or viability, ATP luminescence | 48 h | IC50 | 0.206 µM |
